Test results as given in ChEMBL document CHEMBL1152649, “Synthesis, cytotoxicity and human telomerase inhibition activities of a series of 1,2-heteroannelated anthraquinones and anthra[1,2-d]imidazole-6,11-dione homologues” (2009).

Legend:
[1] = tested on: MDA-MB-435; experiment: Antiproliferative activity against human MDA-MB-435 cells assessed as cell growth at 10 uM; format: functional; settings: read-out: Activity
Summary of the method: (§1)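 NCI 60 cell line panel, single-dose screen (10^-5 M) run by the developmental therapeutics program protocol. Results are given as growth percent of treated cells relative to untreated control cells for each line.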

[2] = tested on: SNB-75; experiment: Antiproliferative activity against human SNB75 cells assessed as cell growth at 10 uM; format: functional; settings: read-out: Activity
Summary of the method: (§2)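 NCI 60 cell line panel, single dose (10^-5 M), run per the Developmental Therapeutics Program protocol (one dose mean graph). Each result is the growth percentage of treated cells relative to untreated control cells.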

[3] = tested on: A498; experiment: Antiproliferative activity against human A498 cells assessed as cell growth at 10 uM; format: functional; settings: read-out: Activity; summary of the method: as §1
[4] = tested on: OVCAR-5; experiment: Antiproliferative activity against human OVCAR5 cells assessed as cell growth at 10 uM; format: functional; settings: read-out: Activity; summary of the method: as §1
[5] = tested on: U-251; experiment: Antiproliferative activity against human U251 cells assessed as cell growth at 10 uM; format: functional; settings: read-out: Activity; summary of the method: as §2
[6] = tested on: T47D; experiment: Antiproliferative activity against human T47D cells assessed as cell growth at 10 uM; format: functional; settings: read-out: Activity; summary of the method: as §2
[7] = Cytotoxicity against human H1299 cells at 10 uM after 48 hrs by MTT assay; format: functional; settings: NCI-H1299, 48 h
Summary of the method: (§3)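 H1299 non-small cell lung cancer cells were grown in RPMI 1640 with 10% FBS, penicillin and streptomycin at 37 °C under 5% CO2. About 2 × 10³ cells per well were seeded and left 24 h. Compounds were dissolved fresh in DMSO, diluted into complete medium and applied for 48 h. MTT was then added for 4 h at 37 °C, followed by lysis buffer (20% SDS, 50% DMF) for 16 h, and absorbance was read at 550 nm.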

[8] = tested on: 786-0; experiment: Antiproliferative activity against human 786-0 cells assessed as cell growth at 10 uM; format: functional; settings: read-out: Activity; summary of the method: as §1
[9] = tested on: HCT-116; experiment: Antiproliferative activity against human HCT116 cells assessed as cell growth at 10 uM; format: functional; settings: read-out: Activity; summary of the method: as §1
[10] = tested on: SK-MEL-28; experiment: Antiproliferative activity against human SK-MEL-28 cells assessed as cell growth at 10 uM; format: functional; settings: read-out: Activity; summary of the method: as §1
[11] = tested on: CCRF-CEM; experiment: Antiproliferative activity against human CCRF-CEM cells assessed as cell growth at 10 uM; format: functional; settings: read-out: Activity; summary of the method: as §1
[12] = tested on: SF-539; experiment: Antiproliferative activity against human SF539 cells assessed as cell growth at 10 uM; format: functional; settings: read-out: Activity; summary of the method: as §1
[13] = tested on: M14; experiment: Antiproliferative activity against human M14 cells assessed as cell growth at 10 uM; format: functional; settings: read-out: Activity; summary of the method: as §1
[14] = biological target: Telomerase reverse transcriptase (Homo sapiens) (UniProt O14746); experiment: Inhibition of TERT in human H1299 cells assessed as residual transcriptional activity at 1 uM after 24 hrs by SEAP reporter gene assay; values are per cent of control
Sequence of Telomerase reverse transcriptase (Homo sapiens) (O14746 whole entry): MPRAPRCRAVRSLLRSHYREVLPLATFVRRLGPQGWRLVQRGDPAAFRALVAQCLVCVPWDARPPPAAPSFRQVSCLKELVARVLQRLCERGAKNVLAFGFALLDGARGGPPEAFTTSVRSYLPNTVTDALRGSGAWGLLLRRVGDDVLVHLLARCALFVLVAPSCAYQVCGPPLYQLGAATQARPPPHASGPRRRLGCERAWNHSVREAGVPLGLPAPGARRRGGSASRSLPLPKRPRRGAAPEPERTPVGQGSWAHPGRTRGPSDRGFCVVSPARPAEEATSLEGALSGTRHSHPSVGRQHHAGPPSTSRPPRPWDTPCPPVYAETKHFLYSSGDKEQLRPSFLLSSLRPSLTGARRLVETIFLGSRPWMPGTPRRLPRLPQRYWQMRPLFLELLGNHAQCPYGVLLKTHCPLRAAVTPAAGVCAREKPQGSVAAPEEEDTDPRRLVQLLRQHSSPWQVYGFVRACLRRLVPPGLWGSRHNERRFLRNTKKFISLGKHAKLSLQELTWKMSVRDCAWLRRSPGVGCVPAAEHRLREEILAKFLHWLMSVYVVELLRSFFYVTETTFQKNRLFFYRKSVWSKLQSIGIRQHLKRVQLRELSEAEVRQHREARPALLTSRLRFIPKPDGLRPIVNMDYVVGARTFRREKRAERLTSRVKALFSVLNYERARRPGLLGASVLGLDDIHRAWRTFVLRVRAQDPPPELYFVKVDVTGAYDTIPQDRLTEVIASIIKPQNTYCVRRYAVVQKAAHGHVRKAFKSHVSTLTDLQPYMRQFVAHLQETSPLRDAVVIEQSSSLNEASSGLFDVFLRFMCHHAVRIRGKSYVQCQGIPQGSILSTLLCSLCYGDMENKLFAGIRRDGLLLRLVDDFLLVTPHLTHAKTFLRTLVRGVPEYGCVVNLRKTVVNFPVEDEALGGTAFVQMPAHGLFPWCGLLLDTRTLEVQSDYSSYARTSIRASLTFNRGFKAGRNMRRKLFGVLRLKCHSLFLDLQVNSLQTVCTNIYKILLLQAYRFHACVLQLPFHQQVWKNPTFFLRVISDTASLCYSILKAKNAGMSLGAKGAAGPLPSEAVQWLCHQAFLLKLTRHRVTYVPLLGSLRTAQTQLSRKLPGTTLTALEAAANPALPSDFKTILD

[15] = tested on: NCI-H522; experiment: Antiproliferative activity against human NCI-H522 cells assessed as cell growth at 10 uM; format: functional; settings: read-out: Activity; summary of the method: as §1
[16] = tested on: SW-620; experiment: Antiproliferative activity against human SW620 cells assessed as cell growth at 10 uM; format: functional; settings: read-out: Activity; summary of the method: as §2
[17] = Cytotoxicity against human H1299 cells at 1 uM after 48 hrs by MTT assay; format: functional; settings: NCI-H1299, 48 h; summary of the method: as §3
[18] = tested on: SK-OV-3; experiment: Antiproliferative activity against human SKOV3 cells assessed as cell growth at 10 uM; format: functional; settings: read-out: Activity; summary of the method: as §1
[19] = tested on: SK-MEL-5; experiment: Antiproliferative activity against human SK-MEL-5 cells assessed as cell growth at 10 uM; format: functional; settings: read-out: Activity; summary of the method: as §1
[20] = tested on: UACC-257; experiment: Antiproliferative activity against human UACC257 cells assessed as cell growth at 10 uM; format: functional; settings: read-out: Activity; summary of the method: as §2
[21] = tested on: EKVX; experiment: Antiproliferative activity against human EKVX cells assessed as cell growth at 10 uM; format: functional; settings: read-out: Activity; summary of the method: as §1
[22] = tested on: SN12C; experiment: Antiproliferative activity against human SN12C cells assessed as cell growth at 10 uM; format: functional; settings: read-out: Activity; summary of the method: as §1
[23] = tested on: UACC-62; experiment: Antiproliferative activity against human UACC62 cells assessed as cell growth at 10 uM; format: functional; settings: read-out: Activity; summary of the method: as §2
[24] = tested on: SNB-19; experiment: Antiproliferative activity against human SNB19 cells assessed as cell growth at 10 uM; format: functional; settings: read-out: Activity; summary of the method: as §1
[25] = Antiproliferative activity against human Hs 578T cells assessed as cell growth at 10 uM; format: functional; settings: read-out: Activity; summary of the method: as §1
[26] = tested on: SF-268; experiment: Antiproliferative activity against human SF268 cells assessed as cell growth at 10 uM; format: functional; settings: read-out: Activity; summary of the method: as §1
[27] = tested on: SF-295; experiment: Antiproliferative activity against human SF295 cells assessed as cell growth at 10 uM; format: functional; settings: read-out: Activity; summary of the method: as §1
[28] = tested on: Malme-3M; experiment: Antiproliferative activity against human MALME-3M cells assessed as cell growth at 10 uM; format: functional; settings: read-out: Activity; summary of the method: as §1
[29] = tested on: COLO 205; experiment: Antiproliferative activity against human COLO205 cells assessed as cell growth at 10 uM; format: functional; settings: read-out: Activity; summary of the method: as §1
[30] = tested on: K562; experiment: Antiproliferative activity against human K562 cells assessed as cell growth at 10 uM; format: functional; settings: read-out: Activity; summary of the method: as §1
[31] = tested on: NCI-H23; experiment: Antiproliferative activity against human NCI-H23 cells assessed as cell growth at 10 uM; format: functional; settings: read-out: Activity; summary of the method: as §1
[32] = tested on: NCI/ADR-RES; experiment: Antiproliferative activity against human NCI/ADR-RES cells assessed as cell growth at 10 uM; format: functional; settings: read-out: Activity; summary of the method: as §1
[33] = tested on: HCT-15; experiment: Antiproliferative activity against human HCT15 cells assessed as cell growth at 10 uM; format: functional; settings: read-out: Activity; summary of the method: as §1
[34] = tested on: HL-60(TB); experiment: Antiproliferative activity against human HL-60(TB) cells assessed as cell growth at 10 uM; format: functional; settings: read-out: Activity
Summary of the method: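 NCI Developmental Therapeutics Program 60-cell-line one-dose screen at 10^-5 M. Readout is growth percentage of treated cells relative to untreated control cells.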

[35] = Cytotoxicity against human H1299 cells at 100 uM after 48 hrs by MTT assay; format: functional; settings: NCI-H1299, 48 h; summary of the method: as §3
[36] = tested on: SR; experiment: Antiproliferative activity against human SR cells assessed as cell growth at 10 uM; format: functional; settings: read-out: Activity; summary of the method: as §2
[37] = tested on: DU-145; experiment: Antiproliferative activity against human DU145 cells assessed as cell growth at 10 uM; format: functional; settings: read-out: Activity; summary of the method: as §1
[38] = tested on: MOLT-4; experiment: Antiproliferative activity against human MOLT4 cells assessed as cell growth at 10 uM; format: functional; settings: read-out: Activity; summary of the method: as §1
[39] = tested on: CAKI-1; experiment: Antiproliferative activity against human Caki1 cells assessed as cell growth at 10 uM; format: functional; settings: read-out: Activity; summary of the method: as §1
[40] = tested on: NCI-H226; experiment: Antiproliferative activity against human NCI-H226 cells assessed as cell growth at 10 uM; format: functional; settings: read-out: Activity; summary of the method: as §1
[41] = tested on: OVCAR-3; experiment: Antiproliferative activity against human OVCAR-3 cells assessed as cell growth at 10 uM; format: functional; settings: read-out: Activity; summary of the method: as §1
[42] = tested on: SK-MEL-2; experiment: Antiproliferative activity against human SK-MEL-2 cells assessed as cell growth at 10 uM; format: functional; settings: read-out: Activity; summary of the method: as §1
[43] = tested on: HT-29; experiment: Antiproliferative activity against human HT-29 cells assessed as cell growth at 10 uM; format: functional; settings: read-out: Activity; summary of the method: as §1
[44] = biological target: Telomerase reverse transcriptase (Homo sapiens) (UniProt O14746); experiment: Inhibition of TERT in human H1299 cells assessed as residual transcriptional activity at 10 uM after 24 hrs by SEAP reporter gene assay; values are per cent of control
[45] = tested on: OVCAR-4; experiment: Antiproliferative activity against human OVCAR4 cells assessed as cell growth at 10 uM; format: functional; settings: read-out: Activity; summary of the method: as §1
[46] = tested on: PC-3; experiment: Antiproliferative activity against human PC3 cells assessed as cell growth at 10 uM; format: functional; settings: read-out: Activity; summary of the method: as §1

## CC1(C)Nc2ccc3c(c2N1)C(=O)c1ccccc1C3=O
[1]
  growth at 10 µM: 125%
[2]
  growth at 10 µM: 78%
[3]
  growth at 10 µM: 80.6%
[4]
  growth at 10 µM: 96.5%
[5]
  growth at 10 µM: 87.8%
[6]
  growth at 10 µM: 83%
[7]
  viability at 10 µM: 93%
[8]
  growth at 10 µM: 86.2%
[9]
  growth at 10 µM: 54.7%
[10]
  growth at 10 µM: 129%
[11]
  growth at 10 µM: 74%
[12]
  growth at 10 µM: 93.6%
[13]
  growth at 10 µM: 83.7%
[14]
  residual activity: 96%
[15]
  growth at 10 µM: 38.9%
[16]
  growth at 10 µM: 91.7%
[17]
  viability at 1 µM: 98%
[18]
  growth at 10 µM: 35.9%
[19]
  growth at 10 µM: 86.5%
[20]
  growth at 10 µM: 118%
[21]
  growth at 10 µM: 63.1%
[22]
  growth at 10 µM: 92%
[23]
  growth at 10 µM: 67.6%
[24]
  growth at 10 µM: 94.3%
[25]
  growth at 10 µM: 68.4%
[26]
  growth at 10 µM: 90.2%
[27]
  growth at 10 µM: 98%
[28]
  growth at 10 µM: 155%
[29]
  growth at 10 µM: 90.6%
[30]
  growth at 10 µM: 101%
[31]
  growth at 10 µM: 87%
[32]
  growth at 10 µM: 103%
[33]
  growth at 10 µM: 64.6%
[34]
  growth at 10 µM: 129%
[35]
  viability at 100 µM: 31%
[36]
  growth at 10 µM: 72.4%
[37]
  growth at 10 µM: 76%
[38]
  growth at 10 µM: 116%
[39]
  growth at 10 µM: 61.7%
[40]
  growth at 10 µM: 89.7%
[41]
  growth at 10 µM: 78.2%
[42]
  growth at 10 µM: 8.04%
[43]
  growth at 10 µM: 103%
[44]
  residual activity: 73%
[45]
  growth at 10 µM: 80.1%

## N#Cc1ccc(-c2nc3ccc4c(c3[nH]2)C(=O)c2ccccc2C4=O)cc1
[1]
  growth at 10 µM: 113%
[2]
  growth at 10 µM: 63.2%
[3]
  growth at 10 µM: 96.2%
[46]
  growth at 10 µM: 109%
[4]
  growth at 10 µM: 98.1%
[5]
  growth at 10 µM: 112%
[6]
  growth at 10 µM: 85.1%
[7]
  viability at 10 µM: 77%
[8]
  growth at 10 µM: 124%
[9]
  growth at 10 µM: 79.8%
[10]
  growth at 10 µM: 115%
[11]
  growth at 10 µM: 117%
[12]
  growth at 10 µM: 104%
[13]
  growth at 10 µM: 243%
[14]
  residual activity: 91%
[15]
  growth at 10 µM: 141%
[16]
  growth at 10 µM: 89.4%
[17]
  viability at 1 µM: 80%
[18]
  growth at 10 µM: 104%
[19]
  growth at 10 µM: 103%
[20]
  growth at 10 µM: 105%
[21]
  growth at 10 µM: 99.8%
[22]
  growth at 10 µM: 105%
[23]
  growth at 10 µM: 104%
[24]
  growth at 10 µM: 97.8%
[25]
  growth at 10 µM: 102%
[26]
  growth at 10 µM: 99.2%
[27]
  growth at 10 µM: 120%
[28]
  growth at 10 µM: 201%
[29]
  growth at 10 µM: 113%
[30]
  growth at 10 µM: 54.9%
[31]
  growth at 10 µM: 90.9%
[32]
  growth at 10 µM: 102%
[33]
  growth at 10 µM: 101%
[34]
  growth at 10 µM: 145%
[35]
  viability at 100 µM: 19%
[36]
  growth at 10 µM: 84.1%
[37]
  growth at 10 µM: 97.7%
[38]
  growth at 10 µM: 87.1%
[39]
  growth at 10 µM: 110%
[40]
  growth at 10 µM: 103%
[41]
  growth at 10 µM: 111%
[42]
  growth at 10 µM: 22.5%
[43]
  growth at 10 µM: 86.4%
[44]
  residual activity: 83%
[45]
  growth at 10 µM: 101%
